Compound activity (PubChem)
Rows were chosen to be rich in hits. Some 1.8% of all compounds tested hit in one or more screens of this group.
C8 TRAIL sens = sensitizes caspase-8 expressing cells to TRAIL; NB7+C8 cells + TRAIL, ATPlite viability luminescence; inhibition (viability loss, TRAIL sensitization), % at 10 µM; 360,000 compounds, 1% hits; AID 624354;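 active = compounds causing at least 50% loss of cell viability in the single-dose screen, relative to plate controls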
STAT3 act-1 = activators of IL-6 induced STAT3 signaling; U3A cells, IL-6 STAT3-luciferase reporter, luminescence; 100% = signal with IL-6 EC80 alone; activation (% of control), % at 5.6 µM; 190,000 compounds, 0.91% hits;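 active = activation above the screen-wide mean of compound activation plus 3 SD, cut at about 130% in these data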
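Material: human U3A cells carrying STAT3-luciferase construct. Measured by: reporter luminescence signal. Timing: compound 1 h, then IL-6 6 h at 37 °C.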
STAT3 inh = inhibitors of IL-6 induced STAT3 signaling. U3A cells, IL-6 STAT3-luciferase reporter, luminescence; host cell line lacks STAT1. inhibition, % at 5.5 µM. 190,000 compounds, 0.89% hits. AID 862;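 active = inhibition above the mean inhibition across all screened compounds plus 3 SD, cut at about 44% in these data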
STAT1 inh = STAT1 signaling inhibition; NIH 3T3 STAT1-luciferase reporter, IFN-gamma, luminescence; inhibition, % at 5.5 µM; 200,000 compounds, 0.35% hits; AID 920;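 active = inhibition above a set limit, the mean inhibition across all tested compounds plus 3 SD, cut at about 34% in these data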
PPC-1+TRAIL kill = compounds killing PPC-1 cancer cells with TRAIL present (potentiator screen, no TRAIL-free arm). PPC-1 cells + TRAIL, ATPLite viability luminescence. cell killing (% activity), % at 4 µM or 5 µM. 220,000 compounds, 0.41% hits;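 active = cell killing above 50% in the first pass at 4 µM, then a duplicate retest at 5 µM averaging 50% or more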
STAT3 act-2 = STAT3 activation, confirmation assay; 1,200 compounds, 64% hits; shares compounds with STAT3 act-1; AID 1267; potentiation (% of control), % at 5.7 µM; U3A STAT3-luciferase reporter, IL-6 potentiation, luminescence; U3A cells lack STAT1; 100 means same as IL-6 alone;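 active = percent activation of the STAT3 luciferase reporter above a set limit taken from the earlier primary screen, cut at about 130% in these data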
NFkB act 2 = NF-kappaB activation in STAT3 activator counter-screen; shares compounds with STAT3 act-1; activation (% of control), % at 5.7 µM; 1,200 compounds, 11% hits; human cells, NF-kappaB reporter activation; in the data active = activation above about 120%;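 also: reporter induced by TNF-alpha stimulation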
STAT1 act STAT3c = STAT1 activation in STAT3 activator counter-screen; NIH 3T3 STAT1-luciferase reporter, IFN-gamma, luminescence; AID 1318; activation (% of control), % at 5.7 µM; 1,200 compounds, 13% hits; shares compounds with STAT3 act-1;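 active = activation above the solvent-only control well mean plus 3 SD, set per screening run, cut at about 120% in these data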
Numbers stand for hits; . = inactive; / = no result given.

SMILES | C8 TRAIL sens | STAT3 act-1 | STAT3 inh | STAT1 inh | PPC-1+TRAIL kill | STAT3 act-2 | NFkB act 2 | STAT1 act STAT3c
Cc1cc(C)n(-c2nc(-c3cccc(Cl)c3)cs2)n1 | . | . | . | . | . | / | / | /
Fc1cccc(-c2nnn3c2nc(Cl)c2ccccc23)c1 | . | 165 | . | . | . | 183 | . | .
O=C(Nc1ccccc1OC(=O)c1ccc(Cl)cc1)c1ccc(Cl)cc1 | . | 136 | . | . | . | 141 | . | .
CC1CCc2c(sc(NC(=O)c3c([N+](=O)[O-])cnn3C)c2C(N)=O)C1 (stereo not given) | . | / | / | / | / | / | / | /
O=C1CC(c2ccccc2Cl)=NN(c2ncnc3ccccc23)C1=O | . | 148 | . | . | . | 146 | . | .
Cc1cc(C)nc(SC2CCCCC2O)n1 (stereo not given) | . | 136 | . | . | . | . | . | .
CC1=CC=CC2=NC(=O)CC(C)(C(=O)N(CC(=O)NC3CCCC3)c3ccc(F)cc3)N12 (stereo not given) | . | / | / | / | / | / | / | /
Cn1c2ccccc2c2ncn(CCCN3CCOCC3)c(=O)c21 | . | 140 | . | . | . | 154 | . | .
S=C(Nc1ccccc1)N1CCn2c1nc1ccccc12 | . | . | . | . | . | / | / | /
CCc1noc(C)c1C(=O)Nc1ccccc1N1CCOCC1 | . | / | / | / | / | / | / | /
Cn1c2ccc(F)cc2c2ncn(CCN3CCOCC3)c(=O)c21 | . | . | . | . | . | / | / | /
CCCOc1ccc(C(=O)CCC(=O)Nc2ccc(N3CCN(C)CC3)cc2)cc1 | . | / | / | / | / | / | / | /
Cc1ccc(C)n1-c1nccc(-c2cccs2)n1 | . | 140 | . | . | . | . | . | .
O=C(COc1ccccc1CNCc1ccccc1)Nc1ccccc1 | . | 143 | . | . | . | . | . | .
Cn1c(CN2CCN(c3cccc(Cl)c3)CC2)nc2ccccc21 | . | 139 | . | . | . | . | . | .
CC(=O)c1cccc(NC(=O)c2ccc3c(c2)CCCC3)c1 | . | / | / | / | / | / | / | /
CCn1c(CC(=O)Nc2ccc(F)cc2)nnc1SCC(=O)Nc1nncs1 | . | / | / | / | / | / | / | /
CC(=O)Nc1cccc(NC(=O)CSc2ccc(-c3cccnc3)nn2)c1 | . | 140 | . | . | . | . | . | .
FC(F)(F)c1cccc(-c2cc3nc(NC4CCCCC4)ccn3n2)c1 | . | / | / | / | / | / | / | /
COCCN(C(=O)COC(=O)C1CCC(C(C)(C)C)CC1)c1c(N)n(Cc2ccccc2)c(=O)[nH]c1=O (stereo not given) | . | / | / | / | / | / | / | /
COc1cc(SC)ccc1C(=O)Nc1ccccc1 | . | . | . | . | . | / | / | /
O=C(Nc1ccccc1)N1CCn2c1nc1ccccc12 | . | 161 | . | . | . | 139 | . | .
O=C(Nc1ccc(NC(=O)c2ccco2)cc1)c1ccc2c(c1)OCCO2 | . | . | . | . | . | / | / | /
Cc1oc(-c2ccccc2)cc1C(=O)Nc1ccccc1 | . | . | . | . | . | / | / | /
CN(CC(=O)Nc1cccc(F)c1)C(=O)/C=C/c1cc(Br)ccc1OC(F)F | . | / | / | / | / | / | / | /
SMILES | C8 TRAIL sens | STAT3 act-1 | STAT3 inh | STAT1 inh | PPC-1+TRAIL kill | STAT3 act-2 | NFkB act 2 | STAT1 act STAT3c
Nc1nnc(Cc2c[nH]c3ccccc23)s1 | . | 143 | . | . | . | 154 | . | .
COc1ccc(C)cc1NC(=O)NC1CCCCCCC1 | . | / | / | / | / | / | / | /
COc1cccc(NC(=O)Nc2nnc(COCCO)s2)c1 | . | / | / | / | / | / | / | /
O=[N+]([O-])c1cccc(-c2cn3ccccc3n2)c1 | . | . | . | . | . | / | / | /
c1cncc(-c2noc(-c3cccc4ccccc34)n2)c1 | . | 188 | . | . | . | 176 | 124 | 148
Cc1ccc(SCc2c(C(=O)N/N=C/c3cccs3)nnn2-c2nonc2N)cc1 | . | / | / | / | / | / | / | /
CCCCC(=O)N1CCN(c2nc3ccc(OCC)cc3s2)CC1 | . | / | / | / | / | / | / | /
O=C1c2cccnc2C(=O)N1CO | . | . | . | . | . | / | / | /
Nc1ccc(Cl)c(-c2nc3ncccc3o2)c1 | . | . | . | . | . | / | / | /
CCC1=NN=C(c2ccc(F)cc2)C(c2c[nH]c3ccccc23)N1O (stereo not given) | . | 163 | . | . | . | 159 | . | .
Cc1cc(C)n(-c2nc(-c3ccccc3)cs2)n1 | . | 137 | . | . | . | . | 121 | 122
CCCN(CCC)C(=O)c1cc(-c2ccc3c(c2)OCO3)nc2ccccc12 | . | 154 | . | . | . | 138 | . | .
COC(=O)CCC(=O)NC(=S)Nc1sc(C)c(C)c1C(N)=O | . | 139 | . | . | . | . | 137 | .
O=C(NCc1ccco1)c1cccc2c1C(=O)c1ccc(N3CCCC3)cc1S2(=O)=O | . | / | / | / | / | / | / | /
O=C(CS(=O)c1ccc(C(F)(F)F)cc1[N+](=O)[O-])Oc1ccccc1 (stereo not given) | . | 147 | . | . | . | . | . | .
COc1ccc(N(C(C)=O)c2nc(C)cc(C)c2C#N)c(OC)c1 | . | 154 | . | . | . | 157 | . | .
O=C1Nc2ccccc2CN2C(=O)c3cc(Cl)ccc3NC(=O)C12 (stereo not given) | . | / | / | / | / | / | / | /
COC(=O)c1ccc(NC(=O)c2ccc3nccnc3c2)cc1 | . | / | / | / | / | / | / | /
C=CCNCCCCOc1ccc(Br)cc1C | . | . | . | . | . | / | / | /
O=C(Nc1nc(-c2ccco2)cs1)c1ccccc1 | . | . | . | . | . | / | / | /
COc1ccc([N+](=O)[O-])cc1C1NN=C(c2ccccc2O)S1 (stereo not given) | . | 150.9 | . | . | . | 142.1 | . | .
CC(=O)NC12CC3CC(C1)CC(C(=O)N(C)CC(=O)Nc1ccc(F)c(F)c1F)(C3)C2 | . | / | / | / | / | / | / | /
Cc1[nH]c2ccccc2c1Cc1nnc(SCC(N)=O)o1 | . | 153 | . | . | . | . | . | .
CNC(=O)CN1C(=O)CSc2ncccc21 | . | . | . | . | . | / | / | /
CN(/C(=N\S(=O)(=O)c1ccccc1)c1ccccc1)c1ccc(O)cc1 | . | . | . | . | . | / | / | /
SMILES | C8 TRAIL sens | STAT3 act-1 | STAT3 inh | STAT1 inh | PPC-1+TRAIL kill | STAT3 act-2 | NFkB act 2 | STAT1 act STAT3c
COC(=O)c1n[nH]c2ccccc12 | . | 160 | . | . | . | 154 | . | .
COc1cccc(-c2cc(=O)c3cc(NC(=O)c4ccc(N(C)C)cc4)ccc3[nH]2)c1 | / | 139 | . | . | . | . | 161 | .
Cc1cc(NNC(=O)c2cccc(C(F)(F)F)c2)nc2c1c(C)nn2C | . | / | / | / | . | / | / | /
Cc1ccc(C(=O)Nc2cc(Cl)ccc2OC(=O)c2ccc(C)cc2)cc1 | / | 140 | . | . | . | . | . | .
CCN(C(=S)Nc1cccnc1)c1cccc2ccccc12 | . | 137 | . | . | . | . | . | .
COc1ccc(NC(=O)N2CCn3c2nc2ccccc23)cc1 | . | 151 | . | . | . | 137 | . | .
CCC1CCCCN1CCCNC(=O)Cn1nc(C)n2nc(-c3ccccc3)cc2c1=O (stereo not given) | . | / | / | / | / | / | / | /
COCc1cc(C)nc2sc(C(=O)Nc3nccs3)c(N)c12 | . | . | . | . | . | / | / | /
